Measurements pooled from the literature.
Each line is one published result; the experiments were not run side by side.
Target: Maternal embryonic leucine zipper kinase (MELK, Homo sapiens, UniProt Q14680)

SMILES | test | conditions | remaining binding [%]
COc1ccc2c(c1)O[C@@H](c1ccc(OC)c(OC)c1)C[C@H]2NC(=O)C1(c2ccc3c(c2)OC(F)(F)O3)CC1 | cell-free assay, competition with immobilised ligand | 1 µM | 65
CC1CCCN1c1nccc(-c2cnn3ncccc23)n1 (stereo not shown) | binding | 1 µM | 97
COc1cnc(Nc2cccc(S(N)(=O)=O)c2)nc1N1CCN(c2ccccc2)C(=O)C1 | binding, competition with immobilised ligand | 1 µM | 100
C[C@H]1CCN(c2nccc(-c3cnn4ncccc34)n2)C1 | binding | 1 µM | 33
CC(=O)C1=C(C)N(c2cccc(C(F)(F)F)c2)C(=O)N[C@@H]1c1ccc(C#N)nc1 | cell-free assay, competition with immobilised ligand | 1 µM | 88.2
Cc1cnc(Nc2ccc(C(=O)N3CCC(N4CCCC4)CC3)cc2)nc1-c1cc2ccccc2s1 | binding, competition with immobilised ligand | 1 µM | 81
CN(CCCC(F)(F)F)c1nccc(-c2cnn3ncccc23)n1 | binding | 1 µM | 94
CNC(=O)Nc1ccc2c(c1)CC[C@@]21OC(=O)N(CC(=O)N(Cc2ccc(F)cc2)[C@@H](C)C(F)(F)F)C1=O | cell-free assay, competition with immobilised ligand | 1 µM | 91
O=C(NCCCN1CCOCC1)c1ccc(Nc2nccc(-c3cc4ccccc4s3)n2)cc1 | binding, competition with immobilised ligand | 1 µM | 100
c1cnn2ncc(-c3ccnc(N4CCC45COC5)n3)c2c1 | binding | 1 µM | 52
CC(=O)N1CCC(c2ccc(C(=O)NC3=NCCN3)cc2C(F)(F)F)CC1 | cell-free assay, competition with immobilised ligand | 1 µM | 100
Cc1cnn2ncc(-c3ccnc(N(C)C)n3)c2c1 | binding | 1 µM | 100
CCN1CCN(Cc2ccc(C(=O)Nc3ccc(C)c(Oc4ccc5c(c4)CC(=O)N5)c3)cc2C(F)(F)F)CC1 | binding, competition with immobilised ligand | 1 µM | 100
CN([C@@H]1CCc2c(CC(=O)O)c3cc(S(C)(=O)=O)ccc3n2C1)S(=O)(=O)c1ccc(F)cc1 | cell-free assay, competition with immobilised ligand | 1 µM | 84
FC(F)(F)Oc1cccc(-c2cnc3ccc(-c4ccncc4)nn23)c1 | cell-free assay, competition with immobilised ligand | 5 µM | 56
CN(c1nccc(-c2cnn3ncccc23)n1)C1CC1 | binding | 1 µM | 73
O=C(NCC1CCOCC1)c1n[nH]cc1NC(=O)c1c(F)cccc1F | binding, competition with immobilised ligand | 1 µM | 69
O=S(=O)(NC1CCC(c2cc(F)ccc2F)(S(=O)(=O)c2ccc(Cl)cc2)CC1)C(F)(F)F (stereo not shown) | cell-free assay, competition with immobilised ligand | 1 µM | 69
O=C(NCCCN1CCOCC1)c1ccc(Nc2ncc(Cl)c(-c3ccc(Cl)s3)n2)cc1 | binding, competition with immobilised ligand | 1 µM | 69
CN(C)c1nccc(-c2cnn3ncccc23)n1 | binding | 1 µM | 71
C=CC(=O)N1CCC(C(=O)NCC(=O)N2CCN(c3nc(-c4cnc(N)nc4C(F)F)nc(N4CCOCC4)n3)CC2)CC1 | binding, competition with immobilised ligand | 1 µM | 100
COc1ncc2cc3ccccc3nc2c1C#N | cell-free assay, competition with immobilised ligand | 5 µM | 83
